Measurements: article PMC5508592 (The New England journal of medicine, 2016)
Like-named read-outs stand apart in the source and are kept apart here.

Assays:
[1] = tested on: DhhCre;Nf1fl/fl model of neurofibromatosis type 1–related neurofibromas; details: cited from earlier work
[2] = tested on: neurofibromatosis type 1–related plexiform neurofibromas; assay: Response evaluation by volumetric MRI analysis of plexiform neurofibroma volume; format: in vivo, human
[3] = Plasma pharmacokinetics of selumetinib in patients during cycle 1; format: in vivo, human
Method in brief: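 Pediatric patients who consented received oral test compound capsules every 12 h, continuously in 28-day cycles, at 20, 25 or 30 mg per square meter (nomogram by body-surface area). Plasma was sampled in cycle 1 on day 1 before dosing and 0.5, 1, 2, 3, 5, 8, 10–12, 24 and 30–36 h after, and on day 27 before dosing. Parent and N-desmethyl metabolite were assayed; noncompartmental PK analysis.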

[4] = children with low-grade gliomas; cited from earlier work
[5] = format: in vivo
[6] = tested on: phosphorylated extracellular signal-regulated kinase (ERK); assay: Pharmacodynamics in mouse tumor samples; details: in vivo
[7] = tested on: plexiform neurofibroma–related complications; assay: Anecdotal report of amelioration of complications of plexiform neurofibroma; format: in vivo, human
[8] = tested on: plexiform neurofibromas; details: 4 of 83 patients; phase 2 trial; cited from earlier work
[9] = 20-mg group, 7 patients with condition at baseline
[10] = 25-mg group, 3 patients with condition at baseline
[11] = 30-mg group, 3 patients with condition at baseline

For O=C(NOC[C@H](O)CO)c1ccc(F)c(F)c1Nc1ccc(I)cc1F [PD0325901], the “Effect on neurofibroma volume” value [1] is given as “tumor shrinkage in the majority of mice”.
With Cn1cnc2c(F)c(Nc3ccc(Br)cc3Cl)c(C(=O)NOCCO)cc21 [selumetinib] the “Partial response, documented progressive disease at enrollment” value ([2]; 5 of 9 patients) was 56%, the “Partial response, no previous volumetric data available at enrollment” value ([2]; 6 of 7 patients) was 86% and the “Median time free of progression” value ([2]; 9 patients with confirmed tumor growth before enrollment, range, 23 to 46) was 26 cycles. For the same compound, the Confirmed partial response ([2]; 17 of the 24 patients, tumor volume decrease from baseline ≥20%) was 71%, the “Median best response (range)” value ([2]; 20-mg group (N = 12)) was −31 (−6 to −47) % volume change from baseline and the “Median time to best response (range)” value ([2]; 20-mg group (N = 12)) was 22 (5 to 42) mo. For the same compound, the Partial response ([2]; 20-mg group (N = 12), tumor volume decrease from baseline ≥20% for at least 4 weeks) was 9 (75) no. (%), the “No. with response, insufficient information on progression status at entry” value (shortened to “No. with response … at entry”) ([2]; 20-mg group, of 4 patients) was 3 and the “No. with response, nonprogressive disease at trial entry” value ([2]; 20-mg group, of 4 patients) was 4. For the same compound, the “No. with response, progressive disease at trial entry” value ([2]; 20-mg group, of 4 patients) was 2, the “Median best response (range)” value ([2]; 25-mg group (N = 6)) was −34 (−16 to −44) % volume change from baseline and the “Median time to best response (range)” value ([2]; 25-mg group (N = 6)) was 18 (9 to 22) mo. The Partial response ([2]; 25-mg group (N = 6), tumor volume decrease ≥20%) was 5 (83) no. (%), the “No. with response … at entry” value ([2]; 25-mg group, of 2 patients) was 2 and the “No. with response, progressive disease at trial entry” value ([2]; 25-mg group, of 4 patients) was 3. For the same compound, the “Median best response (range)” value ([2]; 30-mg group (N = 6)) was −19 (−13 to −34) % volume change from baseline, the “Median time to best response (range)” value ([2]; 30-mg group (N = 6)) was 8 (5 to 24) mo and the Partial response ([2]; 30-mg group (N = 6), tumor volume decrease ≥20%) was 3 (50) no. (%). The “No. with response … at entry” value ([2]; 30-mg group, of 1 patient) was 1, the “No. with response, progressive disease at trial entry” value ([2]; 30-mg group, of 1 patient) was 0 and the “No. with response, nonprogressive disease at trial entry” value ([2]; 30-mg group, of 4 patients) was 2. For the same compound, the “Tumor volume reduction since reinitiation at a reduced dose” value ([2]; Patient 7 (30-mg group)) was 25%, the “Increase in plexiform neurofibroma volume from baseline after drug interruption” value ([2]; Patient 7 (30-mg group), when selumetinib was restarted) was 9.6% and the “Median change from baseline in plexiform neurofibroma volume (best response)” value ([2]; all 24 patients) was −31%. The “Range of change from baseline in plexiform neurofibroma volume (best response)” value ([2]; all 24 patients) was −5.8 to −47%, the “Median time to maximum response” value ([2]; all patients, range, 5 to 42) was 20 cycles and the “Partial response, tumors assessed as stable at enrollment” value ([2]; in vivo) was 2 of 2. For the same compound, the “Patients with partial response who maintain their response status to date” value ([2]; in vivo) was 15 of the 17, the “Median duration of partial response” value ([2]; range, 6 to 42) was 23 cycles and the “Disease progression (tumor volume increase from baseline of ≥20%)” value ([2]; to date) was “No patients have had disease progression”. The “Drug exposure with increasing dose” value ([3]; 20 to 30 mg per square meter) was “less than dose-proportional”, the “Selumetinib plasma concentrations versus N-desmethyl metabolite” value ([3]; plasma) was “exceeded those of the N-desmethyl metabolite at all time points” and the Absorption ([3]; plasma, cycle 1, 18 patients) was “absorbed rapidly”. For the same compound, the Maximum tolerated dose [4] was 25 mg per square meter, the “Tolerability of 30 mg per square meter relative to maximum tolerated dose” value ([5]; 30 mg per square meter twice daily) was “exceeded the maximum tolerated dose” and the Maximum tolerated dose ([5]; children, oral, every 12 hours, continuous dosing in 28-day cycles, approximately 60% of the recommended adult dose) was 25 mg per square meter. The “Dose-limiting toxic effect: cellulitis” value ([5]; human, in vivo) was “Grade 3 (2 patients)”, the “Dose-limiting toxic effect: decreased left ventricular ejection fraction” value ([5]; human, in vivo) was “Grade 3 (1 patient)” and the “Dose-limiting toxic effect: rash” value ([5]; human, in vivo) was “Grade 3 (1 patient)”. For the same compound, the “Dose-limiting toxic effect: urticaria” value ([5]; human, in vivo) was “Grade 3 (1 patient)”, the “Dose-limiting toxic effects in later cycles: cellulitis” value ([5]; human, in vivo) was 1 patient and the “Dose-limiting toxic effects in later cycles: creatine kinase elevation” value ([5]; human, in vivo) was 4 patients. The “Dose-limiting toxic effects in later cycles: oral mucositis” value ([5]; human, in vivo) was 3 patients, the “Left ventricular ejection fraction after decrease” value ([5]; human, in vivo) was 50% and the Serial ophthalmologic examinations ([5]; human, in vivo) was “no abnormalities, with the exception of a grade 1 asymptomatic cataract at cycle 16 in 1 patient”. For the same compound, the “Severity of most selumetinib-related adverse events” value ([5]; human, in vivo) was “mild (grade 1)”, the “Treatment stopped because of dose-limiting toxic effects” value ([5]; human, in vivo) was 1 and the “Effect on height or weight” value ([5]; in vivo) was “No measurable effect”. The “Reversibility of dose-limiting toxic effects” value ([5]; in vivo) was “reversible”, the “Phosphorylated ERK in mouse tumor samples” value [6] was “transient decrease” and the “Motor dysfunction: no. of patients with improvement” value (from here on “Motor dysfunction: no. of patients”) ([7]; 20-mg group, 3 patients with condition at baseline) was 2. For the same compound, the “Disfigurement: no. of patients with improvement” value (“Disfigurement: no. of patients” for short) [7, 9] was 2, the “Pain: no. of patients with improvement” value [7, 9] was 4 and the “Motor dysfunction: no. of patients” value [7, 10] was 3. For the same compound, the “Pain: no. of patients with improvement” value [7, 10] was 3, the “Disfigurement: no. of patients” value ([7]; 25-mg group, 6 patients with condition at baseline) was 3 and the “Motor dysfunction: no. of patients” value [7, 11] was 0. The “Pain: no. of patients with improvement” value [7, 11] was 1 and the “Disfigurement: no. of patients” value ([7]; 30-mg group, 5 patients with condition at baseline) was 0.
For pegylated interferon alfa-2b, the “Patients with tumor volume decrease from baseline of at least 20%” value [8] is listed as 5%.
